Measured values reported in ChEMBL document CHEMBL1687714, “Genetic analysis of fenhexamid-resistant field isolates of the phytopathogenic fungus Botrytis cinerea” (Antimicrob Agents Chemother, 2008).
In brackets after ≈: the same amount, converted by molar mass. Activity calls are given as the source filed them. No cut-off for these calls is given here.

Legend:
Botrytis cinerea [1] = experiment: Antifungal activity against HydR3 deficient Botrytis cinerea 453 harboring TELerg N369D mutant at 1 ug/ml relative to wild-type; format: functional, organism-based
Summary of the method: (§1)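 In the dominance test, the recipient strains 453b and 286 were transformed with different erg27 alleles. Spores of the transformants were grown on YSS medium containing fenhexamid at different concentrations and 50 µg ml–1 hygromycin B. Parental strains were grown without hygromycin. Growth was scored after 7 days at 21°C.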

Botrytis cinerea [2] = experiment: Antifungal activity against HydR3 deficient Botrytis cinerea 453 harboring TELerg N369D mutant at 2 ug/ml relative to wild-type; format: functional, organism-based; summary of the method: as §1
Botrytis cinerea [3] = experiment: Antifungal activity against Botrytis cinerea 286 harboring TELerg S336C mutant at 5 ug/ml relative to wild-type; format: functional, organism-based; summary of the method: as §1
Botrytis cinerea [4] = experiment: Antifungal activity against highly fenhexamid-resistant Botrytis cinerea 440a assessed as inhibition of germ tube elongation after 24 hrs; format: functional, organism-based
Botrytis cinerea [5] = experiment: Antifungal activity against HydR3 deficient Botrytis cinerea 453 harboring TELerg F412I mutant at 1 ug/ml relative to wild-type; format: functional, organism-based; summary of the method: as §1
Botrytis cinerea [6] = experiment: Antifungal activity against highly fenhexamid-resistant Botrytis cinerea 520a assessed as inhibition of germ tube elongation after 24 hrs; format: functional, organism-based
Botrytis cinerea [7] = experiment: Antifungal activity against moderately to slightly fenhexamid-resistant Botrytis cinerea 286 assessed as inhibition of germ tube elongation after 24 hrs; format: functional, organism-based; conditions: Botrytis cinerea, 286, 24 h
Botrytis cinerea [8] = experiment: Antifungal activity against highly fenhexamid-resistant Botrytis cinerea 533 assessed as inhibition of mycelium growth measured over 5 days; format: functional, organism-based; conditions: Botrytis cinerea, 533, 120 h
Botrytis cinerea [9] = experiment: Antifungal activity against moderately to slightly fenhexamid-resistant Botrytis cinerea 05-ABA assessed as inhibition of mycelium growth measured over 5 days; format: functional, organism-based; conditions: 120 h
Botrytis cinerea [10] = experiment: Antifungal activity against moderately to slightly fenhexamid-resistant Botrytis cinerea 452 assessed as inhibition of germ tube elongation after 24 hrs; format: functional, organism-based; conditions: Botrytis cinerea, 452, 24 h
Botrytis cinerea [11] = experiment: Antifungal activity against highly fenhexamid-resistant Botrytis cinerea MK3-31 assessed as inhibition of germ tube elongation after 24 hrs; format: functional, organism-based; conditions: MK3-31, 24 h
Botrytis cinerea [12] = experiment: Antifungal activity against Botrytis cinerea 286 harboring TELerg S336C mutant at 1 ug/ml relative to wild-type; format: functional, organism-based; summary of the method: as §1
Botrytis cinerea [13] = experiment: Antifungal activity against moderately to slightly fenhexamid-resistant Botrytis cinerea 286 assessed as inhibition of mycelium growth measured over 5 days; format: functional, organism-based; conditions: Botrytis cinerea, 286, 120 h
Botrytis cinerea [14] = experiment: Antifungal activity against Botrytis cinerea B05.10 harboring TELerg F412I mutant assessed as appearance of mycelium growth up to 20 ug/ml; format: functional
Summary of the method: (§2)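 B05.10 transformants carrying the erg27 allele on the pFTELerg plasmid were grown on rich medium with hygromycin B until conidiation. Spores were spread on YSS (synthetic complete) medium with 50 µg ml–1 hygromycin B and fenhexamid at 1 to 20 µg ml–1. After 7 days at 21°C, spores developing mycelium were scored under the microscope.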

Botrytis cinerea [15] = experiment: Antifungal activity against highly fenhexamid-resistant Botrytis cinerea 506b assessed as inhibition of mycelium growth measured over 5 days; format: functional, organism-based; conditions: 120 h
Botrytis cinerea [16] = experiment: Antifungal activity against moderately to slightly fenhexamid-resistant Botrytis cinerea 454 assessed as inhibition of germ tube elongation after 24 hrs; format: functional, organism-based; conditions: Botrytis cinerea, 454, 24 h
Botrytis cinerea [17] = experiment: Antifungal activity against fenhexamid-senistive Botrytis cinerea B05.10 assessed as inhibition of germ tube elongation after 24 hrs; format: functional, organism-based; conditions: B05.10, 24 h
Botrytis cinerea [18] = experiment: Antifungal activity against highly fenhexamid-resistant Botrytis cinerea 179 assessed as inhibition of germ tube elongation after 24 hrs; format: functional, organism-based; conditions: Botrytis cinerea, 179, 24 h
Botrytis cinerea [19] = experiment: Antifungal activity against Botrytis cinerea B05.10 harboring TELerg F412S mutant assessed as appearance of mycelium growth up to 20 ug/ml; format: functional; summary of the method: as §2
Botrytis cinerea [20] = experiment: Antifungal activity against highly fenhexamid-resistant Botrytis cinerea 506b assessed as inhibition of germ tube elongation after 24 hrs; format: functional, organism-based
Botrytis cinerea [21] = experiment: Antifungal activity against HydR3 deficient Botrytis cinerea 453 harboring TELerg F412I mutant at 2 ug/ml relative to wild-type; format: functional, organism-based; summary of the method: as §1
Botrytis cinerea [22] = experiment: Antifungal activity against fenhexamid-senistive Botrytis cinerea B05.10 assessed as inhibition of mycelium growth measured over 5 days; format: functional, organism-based; conditions: B05.10, 120 h
Botrytis cinerea [23] = experiment: Antifungal activity against Botrytis cinerea 223b expressing erg27 HydR3+ alleles assessed as appearance of dense mycelium up to 20 ug/ml; format: functional, organism-based
Summary of the method: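 Spores of parental strains were spread on YSS (synthetic complete) medium containing fenhexamid at several concentrations, without hygromycin B. Growth was scored after 7 days at 21°C.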

Botrytis cinerea [24] = experiment: Antifungal activity against highly fenhexamid-resistant Botrytis cinerea 223b assessed as inhibition of germ tube elongation after 24 hrs; format: functional, organism-based
Botrytis cinerea [25] = experiment: Antifungal activity against moderately to slightly fenhexamid-resistant Botrytis cinerea 57 assessed as inhibition of mycelium growth measured over 5 days; format: functional, organism-based; conditions: Botrytis cinerea, 57, 120 h
Botrytis cinerea [26] = experiment: Antifungal activity against highly fenhexamid-resistant Botrytis cinerea 312 assessed as inhibition of germ tube elongation after 24 hrs; format: functional, organism-based; conditions: Botrytis cinerea, 312, 24 h
Botrytis cinerea [27] = experiment: Antifungal activity against highly fenhexamid-resistant Botrytis cinerea 214 assessed as inhibition of germ tube elongation after 24 hrs; format: functional, organism-based; conditions: Botrytis cinerea, 214, 24 h
Botrytis cinerea [28] = experiment: Antifungal activity against moderately to slightly fenhexamid-resistant Botrytis cinerea 05-ABA assessed as inhibition of germ tube elongation after 24 hrs; format: functional, organism-based
Botrytis cinerea [29] = experiment: Antifungal activity against highly fenhexamid-resistant Botrytis cinerea 05-AVB assessed as inhibition of germ tube elongation after 24 hrs; format: functional, organism-based
Botrytis cinerea [30] = experiment: Antifungal activity against highly fenhexamid-resistant Botrytis cinerea 440b assessed as inhibition of mycelium growth measured over 5 days; format: functional, organism-based; conditions: 120 h
Botrytis cinerea [31] = experiment: Antifungal activity against highly fenhexamid-resistant Botrytis cinerea 1837 assessed as inhibition of mycelium growth measured over 5 days; format: functional, organism-based; conditions: Botrytis cinerea, 1837, 120 h
Botrytis cinerea [32] = experiment: Antifungal activity against moderately to slightly fenhexamid-resistant Botrytis cinerea 57 assessed as inhibition of germ tube elongation after 24 hrs; format: functional, organism-based; conditions: Botrytis cinerea, 57, 24 h
Botrytis cinerea [33] = experiment: Antifungal activity against highly fenhexamid-resistant Botrytis cinerea 223a assessed as inhibition of germ tube elongation after 24 hrs; format: functional, organism-based
Botrytis cinerea [34] = experiment: Antifungal activity against HydR3 deficient Botrytis cinerea 453 harboring TELerg F412I mutant at 5 ug/ml relative to wild-type; format: functional, organism-based; summary of the method: as §1
Botrytis cinerea [35] = experiment: Antifungal activity against moderately to slightly fenhexamid-resistant Botrytis cinerea 202 assessed as inhibition of germ tube elongation after 24 hrs; format: functional, organism-based; conditions: Botrytis cinerea, 202, 24 h
Botrytis cinerea [36] = experiment: Antifungal activity against moderately to slightly fenhexamid-resistant Botrytis cinerea 365 assessed as inhibition of mycelium growth measured over 5 days; format: functional, organism-based; conditions: Botrytis cinerea, 365, 120 h
Botrytis cinerea [37] = experiment: Antifungal activity against HydR3 deficient Botrytis cinerea 453 harboring TELerg F412I mutant at 10 ug/ml relative to wild-type; format: functional, organism-based; summary of the method: as §1
Botrytis cinerea [38] = experiment: Antifungal activity against highly fenhexamid-resistant Botrytis cinerea 379b assessed as inhibition of germ tube elongation after 24 hrs; format: functional, organism-based
Botrytis cinerea [39] = experiment: Antifungal activity against highly fenhexamid-resistant Botrytis cinerea 379a assessed as inhibition of germ tube elongation after 24 hrs; format: functional, organism-based
Botrytis cinerea [40] = experiment: Antifungal activity against moderately to slightly fenhexamid-resistant Botrytis cinerea 365 assessed as inhibition of germ tube elongation after 24 hrs; format: functional, organism-based; conditions: Botrytis cinerea, 365, 24 h
Botrytis cinerea [41] = experiment: Antifungal activity against highly fenhexamid-resistant Botrytis cinerea 223a assessed as inhibition of mycelium growth measured over 5 days; format: functional, organism-based; conditions: 120 h

CC1(C(=O)Nc2ccc(O)c(Cl)c2Cl)CCCCC1 [FENHEXAMID]
Activity (Botrytis cinerea [1]): inactive | Activity (Botrytis cinerea [2]): inactive | Activity (Botrytis cinerea [3]): inactive | EC50 (Botrytis cinerea [4]): > 10 µg/mL | Activity (Botrytis cinerea [5]): inactive | EC50 (Botrytis cinerea [6]): 10 µg/mL (≈ 33.1 µM) | EC50 (Botrytis cinerea [7]): 4 µg/mL (≈ 13.2 µM) | EC50 (Botrytis cinerea [8]): 10 µg/mL (≈ 33.1 µM) | EC50 (Botrytis cinerea [9]): 0.2 µg/mL (≈ 0.662 µM) | EC50 (Botrytis cinerea [10]): 2.5 µg/mL (≈ 8.27 µM) | EC50 (Botrytis cinerea [11]): > 5 µg/mL | Activity (Botrytis cinerea [12]): inactive | EC50 (Botrytis cinerea [13]): 1.5 µg/mL (≈ 4.96 µM) | Activity (Botrytis cinerea [14]): 10% | EC50 (Botrytis cinerea [15]): > 10 µg/mL | EC50 (Botrytis cinerea [16]): 0.5 µg/mL (≈ 1.65 µM) | EC50 (Botrytis cinerea [17]): < 0.1 µg/mL | EC50 (Botrytis cinerea [18]): > 10 µg/mL | Activity (Botrytis cinerea [19]): 10% | EC50 (Botrytis cinerea [20]): > 10 µg/mL | Activity (Botrytis cinerea [21]): inactive | EC50 (Botrytis cinerea [22]): < 0.03 µg/mL | Activity (Botrytis cinerea [23]): inactive | EC50 (Botrytis cinerea [24]): > 10 µg/mL | EC50 (Botrytis cinerea [25]): < 0.3 µg/mL | EC50 (Botrytis cinerea [26]): > 10 µg/mL | EC50 (Botrytis cinerea [27]): 10 µg/mL (≈ 33.1 µM) | EC50 (Botrytis cinerea [28]): 0.8 µg/mL (≈ 2.65 µM) | EC50 (Botrytis cinerea [29]): > 10 µg/mL | EC50 (Botrytis cinerea [30]): > 10 µg/mL | EC50 (Botrytis cinerea [31]): > 10 µg/mL | EC50 (Botrytis cinerea [32]): 2 µg/mL (≈ 6.62 µM) | EC50 (Botrytis cinerea [33]): > 10 µg/mL | Activity (Botrytis cinerea [34]): inactive | EC50 (Botrytis cinerea [35]): 2 µg/mL (≈ 6.62 µM) | EC50 (Botrytis cinerea [36]): 0.3 µg/mL (≈ 0.993 µM) | Activity (Botrytis cinerea [37]): inactive | EC50 (Botrytis cinerea [38]): > 10 µg/mL | EC50 (Botrytis cinerea [39]): > 10 µg/mL | EC50 (Botrytis cinerea [40]): 2 µg/mL (≈ 6.62 µM) | EC50 (Botrytis cinerea [41]): > 10 µg/mL
